Assay results from ChEMBL document CHEMBL1158185, “Synthesis and potent antileukemic activities of 10-benzyl-9(10H)-acridinones” (Bioorg Med Chem, 2008).

Key:
CCRF-CEM [1] = assay: Antiproliferative activity against human CCRF-CEM cells after 48 hrs by MTT assay; format: functional, cell-based
Summary of the method: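 CCRF-CEM cells in RPMI 1640 with 10% FBS, penicillin/streptomycin, 37 °C, 5% CO2, seeded at 2 × 10⁵ cells/mL. Compounds added at various concentrations, each in quintuplicate, for 48 h. Growth read by MTT. IC50 taken as the concentration giving 50% growth inhibition.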

CCRF-CEM [2] = assay: Induction of early stage apoptosis in human CCRF-CEM cells at 2.5 uM after 48 hrs by annexin V-FITC/propidium iodide staining relative to control; format: functional
Summary of the method: (§1)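 CCRF-CEM cells treated with compound at 1.0, 2.5 or 5 μM for 48 h, alongside untreated controls. Stained with annexin V-FITC/PI kit and analysed by flow cytometry, 488 nm laser. Early apoptosis counted as annexin V+/PI−; late apoptosis or necrosis as double positive.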

K562 = assay: Antiproliferative activity against human K-562 cells by MTT assay; format: functional, cell-based
Summary of the method: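 K562 cells seeded at 2 × 10⁵ cells/mL. Compound added at various concentrations in quintuplicate, then incubated. Viability read by MTT. IC50 is the concentration inhibiting growth by 50%.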

CCRF-CEM [3] = assay: Induction of late stage apoptosis in human CCRF-CEM cells at 1 uM after 48 hrs by annexin V-FITC/propidium iodide staining relative to control; format: functional; summary of the method: as §1
CCRF-CEM [4] = assay: Induction of early stage apoptosis in human CCRF-CEM cells at 5 uM after 48 hrs by annexin V-FITC/propidium iodide staining relative to control; format: functional; summary of the method: as §1
HL-60 = assay: Antiproliferative activity against human HL-60 cells by MTT assay; format: functional, cell-based
Summary of the method: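 HL60 cells in RPMI 1640 with 10% FBS, penicillin/streptomycin, 37 °C, 5% CO2, seeded at 2 × 10⁵ cells/mL. Compound added at various concentrations in quintuplicate, then incubated. Viability read by MTT. IC50 is the concentration giving 50% growth inhibition.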

CCRF-CEM [5] = assay: Induction of early stage apoptosis in human CCRF-CEM cells at 1 uM after 48 hrs by annexin V-FITC/propidium iodide staining relative to control; format: functional; summary of the method: as §1
CCRF-CEM [6] = assay: Induction of late stage apoptosis in human CCRF-CEM cells at 5 uM after 48 hrs by annexin V-FITC/propidium iodide staining relative to control; format: functional; summary of the method: as §1
CCRF-CEM [7] = assay: Induction of apoptosis in human CCRF-CEM cells assessed as accumulation at sub-G0 phase after 24 hrs by flow cytometry; format: functional, cell-based
Summary of the method: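 CCRF-CEM cells exposed to compound at 0.5, 1.0 or 2.5 μM for 24 h at 37 °C, alongside untreated controls. Cells washed twice in PBS, fixed in ice-cold 70% ethanol at 4 °C for 1–2 h, then stained with propidium iodide. Sub-diploid (sub-G0) DNA peak measured by flow cytometry, 488 nm argon laser.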

CCRF-CEM [8] = assay: Induction of late stage apoptosis in human CCRF-CEM cells at 2.5 uM after 48 hrs by annexin V-FITC/propidium iodide staining relative to control; format: functional; summary of the method: as §1

Structure (SMILES)	IC50 (CCRF-CEM [1])	other results
O=c1c2ccccc2n(Cc2cc(OCc3ccccc3)cc(OCc3ccccc3)c2)c2ccccc12	> 100 µM	
O=c1c2ccccc2[nH]c2ccccc12 [ACRIDONE]	> 100 µM	
O=c1c2ccccc2n(Cc2cccc(C(F)(F)F)c2)c2ccccc12	36 µM	
O=c1c2ccccc2n(Cc2cccc(F)c2)c2ccccc12	62 µM	
Cc1cccc(Cn2c3ccccc3c(=O)c3ccccc32)c1	8.8 µM	
CCOc1cc(Cn2c3ccccc3c(=O)c3ccccc32)cc(OCC)c1	6.7 µM	
COc1cc(CN2CCC(=O)CC2)cc(OC)c1OC	> 100 µM	
CCCCOc1cc(Cn2c3ccccc3c(=O)c3ccccc32)cc(OCCCC)c1	> 100 µM	
COc1cc(Cn2c3ccccc3c(=O)c3ccccc32)cc(OC)c1	0.7 µM	Activity (CCRF-CEM [2]): 27.4%; IC50 (K562): 11.4 µM; Activity (CCRF-CEM [3]): 10%; Activity (CCRF-CEM [4]): 21.7%; IC50 (HL-60): 0.6 µM; Activity (CCRF-CEM [5]): 9.5%; Activity (CCRF-CEM [6]): 41.6%; Activity (CCRF-CEM [7]): Dose-dependent effect; Activity (CCRF-CEM [8]): 33.6%
COc1cccc(Cn2c3ccccc3c(=O)c3ccccc32)c1	> 100 µM	
COc1cc(Cn2c3ccccc3c(=O)c3ccccc32)cc(OC)c1OC	1.5 µM	
O=c1c2ccccc2n(Cc2ccccc2)c2ccccc12	52 µM	
CCCOc1cc(Cn2c3ccccc3c(=O)c3ccccc32)cc(OCCC)c1	39.1 µM	
COc1ccc(Cn2c3ccccc3c(=O)c3ccccc32)cc1	> 100 µM	
